A selection: hits, their analogues and other compounds. The true share with any hit is near 2.4%.
697 NFkB inh: lowers PMA/ionomycin-induced NF-kB signal in 697 B cells; 697 B-cell NF-kB luciferase reporter, 16 h; inhibition, % at 4 µM; 0.33% of 330,000 active; in the data active = inhibition above about 35%
aDG glyco act: alpha-DG glycosylation activation; Pro5-aDG cells, alpha-DG glycosylation AlphaScreen (IIH6); 0% Pro5, 100% B10-LARGE cell signal; activation, % at 10 µM; 0.22% of 360,000 active;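 active = activation of at least 8% versus controls, or a plate z-score of at least 8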;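 also: Pro5 are CHO cells carrying HIG-tagged alpha-DG that lacks glycosylation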
Jurkat NFkB inh: inhibitors of the PMA/ionomycin-induced NF-kB reporter in Jurkat cells | PMA/ionomycin-induced NF-kB luciferase reporter, luminescence | inhibition, % at 4 µM | 0.53% of 330,000 active; in the data active = inhibition above about 50%
NR2E3 ag-1: NR2E3 (human) agonism; 0.12% of 320,000 active; Q9Y5X4; GST-NR2E3/biotin-RetCOR TR-FRET, 1536-well; inhibition of corepressor binding, % at 4.78 µM;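 active = percent inhibition above the cutoff of mean plus 3 SD of all tested compounds, set per screening campaign, cut at about 20% in these data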;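 also: 0% = DMSO wells and 100% = biotin wells as full block of FRET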
Target sequence (Q9Y5X4 whole entry, looked up): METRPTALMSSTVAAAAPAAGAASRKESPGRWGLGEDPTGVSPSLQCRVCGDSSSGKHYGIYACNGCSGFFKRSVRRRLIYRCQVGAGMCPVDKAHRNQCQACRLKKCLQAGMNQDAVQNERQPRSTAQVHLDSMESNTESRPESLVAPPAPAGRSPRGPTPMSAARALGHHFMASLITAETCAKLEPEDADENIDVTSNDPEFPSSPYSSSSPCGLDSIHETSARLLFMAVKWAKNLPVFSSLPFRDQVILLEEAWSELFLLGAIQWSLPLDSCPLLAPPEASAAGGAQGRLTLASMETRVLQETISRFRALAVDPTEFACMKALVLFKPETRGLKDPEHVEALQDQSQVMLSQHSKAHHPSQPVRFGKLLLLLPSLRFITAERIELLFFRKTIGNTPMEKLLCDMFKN
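Material – GST-tagged NR2E3 plus biotinylated RetCOR corepressor · Quantity – NR2E3 fusion 1.35 nM · Times – 5 h incubation at 4 °C · Medium – pH 7.5 Tris-based buffer · Technique – TR-FRET, Eu(K)-anti-GST donor, streptavidin-D2 acceptor, ex 340, em 617/671 nm · Benchmarks – high control biotin, low control 0.6% DMSO · Format – 1536-well plates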
MPTP inh: permeability transition pore inhibition; inhibition, % at 10 µM; AID 602449; isolated mouse mitochondria, Ca2+ swelling absorbance, 30 min; 1.4% of 360,000 active;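 active = inhibition of 50% or more, scaled per plate between neutral and stimulator controls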;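 also: 0% = DMSO wells given calcium and 100% = 1 mM EGTA wells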
NR2E3 ag-2: human photoreceptor-specific nuclear receptor agonism. inhibition of corepressor binding, % at 3.98 µM. CHO-S Gal4-NCOR/VP16-NR2E3 two-hybrid, luciferase. 0.35% of 360,000 active. Q9Y5X4;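 active = inhibition above the mean of all tested compounds plus 3 SD, cut at about 70% in these data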;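 also: 0% = DMSO with NR2E3 transfected cells and 100% = cells lacking NR2E3 construct; higher means lower luciferase signal from less NR2E3 corepressor binding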
Jurkat NFkB conf: inhibitors of the PMA/ionomycin-induced NF-kB reporter in Jurkat cells, retest; shares compounds with Jurkat NFkB inh; Jurkat NF-kB luciferase, 16 h; inhibition, % at 4 µM; 27% of 2,700 active;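 active = inhibition reaching about 45% at 4 µM in either replicate, limit read from the data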;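 also: plate controls were PMA/ionomycin stimulated DMSO wells for no effect and unstimulated DMSO wells for full effect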
Active calls of the source: *.

How did COC(=O)C1=C(C)N(C)C(=O)NC1c1ccc(O)c(Cl)c1 (stereo not given) do in these assays?
697 NFkB inh: 15; aDG glyco act: 0; Jurkat NFkB inh: 6; NR2E3 ag-1: 3; MPTP inh: 2; NR2E3 ag-2: 5

Results for Clc1ccc(-c2nnc(-c3ccccc3Cl)o2)cc1 ?
697 NFkB inh: -203; aDG glyco act: 0; Jurkat NFkB inh: -194; NR2E3 ag-1: 3; MPTP inh: 0; NR2E3 ag-2: -128; Jurkat NFkB conf: -129

What do the screens show for `COc1ccc(C(=O)Nc2cccc(C(=O)N/N=C/c3ccc(OC)cc3OC)c2)cc1`?
697 NFkB inh: -14; aDG glyco act: 0; Jurkat NFkB inh: 57*; NR2E3 ag-1: 3; MPTP inh: 0; NR2E3 ag-2: -45; Jurkat NFkB conf: 2

Results for CCC(C)(C)c1ccc(OCCCC[n+]2cccc(C)c2C)c(C(C)(C)CC)c1 ?
697 NFkB inh: 34; aDG glyco act: 0; Jurkat NFkB inh: 94*; NR2E3 ag-1: -3; MPTP inh: 41; NR2E3 ag-2: 4; Jurkat NFkB conf: 75*

Results for Cc1ccc(NC(=O)C2CCN(C(=O)c3ccccc3C)CC2)nc1 ?
697 NFkB inh: 13; aDG glyco act: 0; Jurkat NFkB inh: 2; NR2E3 ag-1: 3; MPTP inh: -1; NR2E3 ag-2: -12

What do the screens show for `CC1CN(C(=O)c2cc(S(=O)(=O)N3CCN(c4ccccc4)CC3)ccc2Cl)CC(C)O1` (stereo not given)?
697 NFkB inh: 3; aDG glyco act: 0; Jurkat NFkB inh: 14; NR2E3 ag-1: -2; MPTP inh: -1; NR2E3 ag-2: 10

Results for COc1ccc(-c2nn(-c3ccccc3)cc2/C=N/NC(=S)NC(C)C)cc1OC ?
697 NFkB inh: -7; aDG glyco act: 0; Jurkat NFkB inh: 8; NR2E3 ag-1: 0; MPTP inh: 2; NR2E3 ag-2: -34

How did CC1CN(c2ncnc3c2cnn3-c2ccc(Cl)cc2)CC(C)O1 (stereo not given) do in these assays?
697 NFkB inh: -197; aDG glyco act: 0; Jurkat NFkB inh: -187; NR2E3 ag-1: 1; MPTP inh: -3; NR2E3 ag-2: -37; Jurkat NFkB conf: -71

Results for Cc1ccc(OCc2cc(C(=O)N3CCC(c4ccccc4Cl)C3)no2)cc1C (stereo not given) ?
697 NFkB inh: -45; aDG glyco act: 0; Jurkat NFkB inh: -48; NR2E3 ag-1: 0; MPTP inh: 2; NR2E3 ag-2: -103

Results for COC(=O)c1c(-c2cccc3ccccc23)csc1NC(=O)Cc1ccc(OC)c(OC)c1 ?
697 NFkB inh: -4; aDG glyco act: 0; Jurkat NFkB inh: 53*; NR2E3 ag-1: 2; MPTP inh: 2; NR2E3 ag-2: 24; Jurkat NFkB conf: 25

Results for CO/N=C/C(=N\Nc1ccc(C)cc1)C(=O)c1ccc(OC)cc1 ?
697 NFkB inh: -6; aDG glyco act: -1; Jurkat NFkB inh: 51*; NR2E3 ag-1: 3; MPTP inh: 9; NR2E3 ag-2: -8; Jurkat NFkB conf: 33

How did Cc1ccc(NC(=O)Nc2ccc3c(c2)OCO3)c(OC(F)F)c1 do in these assays?
697 NFkB inh: -89; aDG glyco act: 0; Jurkat NFkB inh: -104; MPTP inh: -1; NR2E3 ag-2: -103

Results for Nc1nc2sc3c(c2c(=O)s1)CCCC3 ?
697 NFkB inh: -16; aDG glyco act: 0; Jurkat NFkB inh: -26; NR2E3 ag-1: 1; MPTP inh: 1; NR2E3 ag-2: -88

How did CC(C)c1ccccc1-n1c(SCC(=O)N2CCc3ccccc3C2)nc2ccccc2c1=O do in these assays?
697 NFkB inh: 2; aDG glyco act: 0; Jurkat NFkB inh: 0; NR2E3 ag-1: 0; MPTP inh: 5; NR2E3 ag-2: -24

What do the screens show for `O=C(COc1ccc(C(=O)c2ccccc2)cc1)NCc1ccc(F)cc1`?
697 NFkB inh: -4; aDG glyco act: 0; Jurkat NFkB inh: 69*; NR2E3 ag-1: -1; MPTP inh: 3; NR2E3 ag-2: -34; Jurkat NFkB conf: 41

Results for O=C(N/N=C\c1ccc(Cl)s1)C1COc2ccccc2O1 (stereo not given) ?
697 NFkB inh: 11; aDG glyco act: 0; Jurkat NFkB inh: 37; NR2E3 ag-1: 1; MPTP inh: 2; NR2E3 ag-2: 18

How did CC1CCC(NC(=O)CNC(=O)Cc2cccc3ccccc23)CC1 (stereo not given) do in these assays?
697 NFkB inh: -14; aDG glyco act: 0; Jurkat NFkB inh: -17; NR2E3 ag-1: 1; MPTP inh: 0; NR2E3 ag-2: -16

Results for Cc1ccc(S(=O)(=O)N2CCCCC2)cc1NC(=O)Cc1c[nH]c2ccccc12 ?
697 NFkB inh: -79; aDG glyco act: 0; Jurkat NFkB inh: 66*; NR2E3 ag-1: 1; MPTP inh: 2; NR2E3 ag-2: 15; Jurkat NFkB conf: 21

Results for CCC(C)c1ccc(OCc2ccc(C(=O)O)o2)cc1 (stereo not given) ?
697 NFkB inh: -114; aDG glyco act: 0; Jurkat NFkB inh: 34; NR2E3 ag-1: 0; MPTP inh: -1; NR2E3 ag-2: -224

Results for CC1CCCCC1NC(=O)C1CCC(CNS(=O)(=O)c2ccc3c(c2)C(C)(C)C(=O)N3C)CC1 (stereo not given) ?
aDG glyco act: 0; MPTP inh: -2; NR2E3 ag-2: 0

How did CCC(C)NCCCOc1ccc(Cl)cc1C(C)(C)C (stereo not given) do in these assays?
697 NFkB inh: -5; aDG glyco act: 0; Jurkat NFkB inh: -2; NR2E3 ag-1: 2; MPTP inh: 0; NR2E3 ag-2: 20

Results for CCCn1nnnc1NCc1ccc(N(CC)CC)cc1 ?
697 NFkB inh: -1; aDG glyco act: 0; Jurkat NFkB inh: -9; NR2E3 ag-1: 1; MPTP inh: 1; NR2E3 ag-2: -8

How did O=C(O)c1ccc(COc2ccc(CO)cc2Cl)cc1 do in these assays?
697 NFkB inh: -61; aDG glyco act: 0; Jurkat NFkB inh: -6; NR2E3 ag-1: 2; MPTP inh: 0; NR2E3 ag-2: -57

Results for O=C(c1ccc(N2CCCC2)c([N+](=O)[O-])c1)N1CCN(S(=O)(=O)c2ccccc2)CC1 ?
697 NFkB inh: 12; aDG glyco act: 0; Jurkat NFkB inh: 11; MPTP inh: -1; NR2E3 ag-2: -38

Results for CC(SCc1ccccc1)C(=O)Nc1ccccc1 (stereo not given) ?
697 NFkB inh: 8; aDG glyco act: 0; Jurkat NFkB inh: 14; NR2E3 ag-1: 0; MPTP inh: 3; NR2E3 ag-2: -9

How did O=C(COC(=O)c1ccc(Br)cc1)NCCN1C(=O)CSC1=O do in these assays?
697 NFkB inh: 30; aDG glyco act: 0; Jurkat NFkB inh: 0; NR2E3 ag-1: 4; MPTP inh: -3; NR2E3 ag-2: -9

Results for COCCNc1nnc(SCC(=O)NC(=O)c2ccccc2)s1 ?
697 NFkB inh: 8; aDG glyco act: 0; Jurkat NFkB inh: 10; NR2E3 ag-1: -4; MPTP inh: -2; NR2E3 ag-2: -11

Screening results from PubChem.
